The source made the active and inactive calls. The calls are words filed in the database; no cut-off is given here.
Experiments:
Rattus norvegicus [1] = assay: Reduction of serum prolactin concentration in rats, 5 mg/Kg administered intraperitoneally; assay type: functional
Method in brief: (§1)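 Prolactin in serum of nonreserpinized male rats (Clemens method) after 5 mg/kg ip. Values are mean ± SE for 6-10 rats; significance versus control at P<0.05.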

[2] = biological target: D(2) dopamine receptor (Rattus norvegicus) (UniProt P61169); assay: (§2) Inhibitory activity against dopamine receptor D2 in rat corpus striatum using [3H]apomorphine as radioligand; assay type: tissue-based
Method in brief: (§3)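 Displacement of [3H]apomorphine binding in rat corpus striatum membranes; some values given as percent displacement at 1000 nM.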

[3] = biological target: D(2) dopamine receptor (Bos taurus) (UniProt P20288); assay: Inhibitory activity against dopamine receptor D2 in calf corpus striatum using [3H]-Spiperone as radioligand; assay type: tissue-based
Method in brief: (§4)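 Displacement of [3H]spiperone binding in calf corpus striatum membranes; some values given as percent displacement at 1000 nM.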

Rattus norvegicus [4] = assay: Inhibition of serum prolactin concentration in rats when 5 mg/Kg was administered intraperitoneally; assay type: functional; method in brief: as §1
Rattus norvegicus [5] = assay: Effect on serum corticosterone level […] when 10 mg/Kg was administered intraperitoneally; assay type: functional
Method in brief: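 Rats dosed 10 mg/kg ip. Serum corticosterone determined spectrofluorometrically (Solem and Brinck-Johnsen method), reported as µg/100 mL versus a vehicle group and as % change from control. Mean ± SE, five rats per group; significance P<0.05.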

Rattus norvegicus [6] = species on record: Rattus norvegicus; assay: Dopa accumulation in GBL-treated rats in the absence of the compound; assay type: functional
Method in brief: (§5)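 Male rats given compound ip; γ-butyrolactone 500 mg/kg ip 10 min later, then decarboxylase inhibitor NSD 1015 100 mg/kg ip 5 min after GBL and 40 min before sacrifice. Striatal dopa accumulation measured by LC with electrochemical detection; Roth autoreceptor paradigm. Values are mean ± SE, five rats per group; one control group received no GBL.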

D(2) dopamine receptor [7] = biological target: T1, D(2) dopamine receptor (Rattus norvegicus, UniProt P61169); assay: as §2; assay type: tissue-based; method in brief: as §3
Rattus norvegicus [8] = assay: Effect on dopamine concentration in whole rat brain when 10 mg/Kg 10 mg/kg was administered intraperitoneally; assay type: functional; details: route intraperitoneal
Method in brief: (§6)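 Rats dosed 10 mg/kg ip. Whole-brain dopamine, DOPAC and HVA measured by liquid chromatography with electrochemical detection, expressed as nmol/g and as % change from a control group. Mean ± SE, five rats per group; significance at P<0.05.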

Rattus norvegicus [9] = assay: Dopa accumulation in GBL-treated rats after the administration at a dose of 3 mg/Kg; assay type: functional; method in brief: as §5
Rattus norvegicus [10] = assay: (§7) Effect on homovanillic acid concentration in whole rat brain when 10 mg/Kg was administered intraperitoneally; assay type: functional; method in brief: as §6
D(2) dopamine receptor [11] = biological target: T2, D(2) dopamine receptor (Bos taurus, UniProt P20288); assay: Inhibitory activity against dopamine receptor D2 in calf corpus striatum using [3H]spiperone as radioligand; assay type: tissue-based; method in brief: as §4
Rattus norvegicus [12] = assay: Dopa accumulation in GBL-treated rats after the administration at a dose of 0.3 mg/Kg; assay type: functional; method in brief: as §5
Rattus norvegicus [13] = assay: Effect on 3,4-Dihydroxyphenylacetic acid concentration in whole rat brain when 10 mg/Kg was administered intraperitoneally; assay type: functional; method in brief: as §6
Rattus norvegicus [14] = assay: Dopa accumulation in GBL-treated rats after the administration at a dose of 10 mg/Kg; assay type: functional; method in brief: as §5
Rattus norvegicus [15] = assay: Dopa accumulation in GBL-treated rats after the administration at a dose of 1.0 mg/Kg; assay type: functional; method in brief: as §5
Rattus norvegicus [16] = assay: Inhibition of serum prolactin concentration in rats when 5 mg/Kg was administered intraperitoneally; NS means not significant; assay type: functional, organism-based; method in brief: as §1
Rattus norvegicus [17] = assay: Effect on dopamine concentration in whole rat brain when 10 mg/Kg was administered intraperitoneally; assay type: functional; method in brief: as §6
Rattus norvegicus [18] = assay: Inhibition of serum prolactin concentration in rats when 5 mg/kg was administered intraperitoneally; assay type: functional; details: ip, route intraperitoneal; method in brief: as §1
D(2) dopamine receptor [19] = biological target: T1, D(2) dopamine receptor; assay: Inhibitory activity against Dopamine receptor D2 in rat corpus striatum using [3H]Apomorphine as radioligand; assay type: tissue-based; method in brief: as §3
D(2) dopamine receptor [20] = biological target: T2, D(2) dopamine receptor; assay: (§8) Inhibitory activity against Dopamine receptor D2 in calf corpus striatum using [3H]spiperone as radioligand; assay type: tissue-based; method in brief: as §4
Rattus norvegicus [21] = assay: Effect on homovanillic acid concentration in whole rat brain when 10 mg/kg was administered intraperitoneally; assay type: functional; details: route intraperitoneal
Method in brief: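 Rats dosed ip at 10 mg/kg. Whole brain was assayed for HVA, with dopamine and DOPAC measured alongside, by liquid chromatography with electrochemical detection. Levels are in nmol/g and expressed as % change from control. Values are mean ± standard error for five rats per group. Significance versus control was taken at P<0.05.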

Rattus norvegicus [22] = assay: Effect on serum corticosterone level in whole rat brain when 10 mg/kg was administered intraperitoneally; assay type: functional; details: route intraperitoneal
Method in brief: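 Rats dosed ip at 10 mg/kg. Serum corticosterone was determined spectrofluorometrically and reported in µg/100 mL, as % change from vehicle. Values are mean ± standard error for five rats per group. Significance versus control was taken at P<0.05.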

Rattus norvegicus [23] = assay: as §7
[24] = biological target: D(2) dopamine receptor (Rattus norvegicus) (UniProt P61169); assay: Inhibitory activity against Dopamine receptor D2 in rat corpus striatum using [3H]apomorphine as radioligand; assay type: tissue-based; method in brief: as §3
[25] = biological target: D(2) dopamine receptor (Bos taurus) (UniProt P20288); assay: as §8; assay type: tissue-based; method in brief: as §4

Chain of D(2) dopamine receptor (Bos taurus) (P20288 whole entry): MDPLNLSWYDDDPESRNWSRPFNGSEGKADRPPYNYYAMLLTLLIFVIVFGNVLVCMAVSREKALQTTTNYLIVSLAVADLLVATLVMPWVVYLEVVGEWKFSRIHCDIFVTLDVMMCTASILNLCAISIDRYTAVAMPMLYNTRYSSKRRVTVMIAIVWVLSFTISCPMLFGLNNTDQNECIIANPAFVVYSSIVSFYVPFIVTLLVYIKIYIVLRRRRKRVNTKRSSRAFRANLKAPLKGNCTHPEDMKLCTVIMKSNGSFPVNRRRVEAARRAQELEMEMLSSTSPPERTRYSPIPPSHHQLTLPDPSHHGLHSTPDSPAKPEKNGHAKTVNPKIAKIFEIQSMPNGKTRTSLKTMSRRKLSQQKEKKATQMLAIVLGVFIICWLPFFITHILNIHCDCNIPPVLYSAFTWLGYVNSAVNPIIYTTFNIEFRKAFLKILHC
T2 sequence (P20288 whole entry): as above
Chain of D(2) dopamine receptor (Rattus norvegicus) (P61169 whole entry): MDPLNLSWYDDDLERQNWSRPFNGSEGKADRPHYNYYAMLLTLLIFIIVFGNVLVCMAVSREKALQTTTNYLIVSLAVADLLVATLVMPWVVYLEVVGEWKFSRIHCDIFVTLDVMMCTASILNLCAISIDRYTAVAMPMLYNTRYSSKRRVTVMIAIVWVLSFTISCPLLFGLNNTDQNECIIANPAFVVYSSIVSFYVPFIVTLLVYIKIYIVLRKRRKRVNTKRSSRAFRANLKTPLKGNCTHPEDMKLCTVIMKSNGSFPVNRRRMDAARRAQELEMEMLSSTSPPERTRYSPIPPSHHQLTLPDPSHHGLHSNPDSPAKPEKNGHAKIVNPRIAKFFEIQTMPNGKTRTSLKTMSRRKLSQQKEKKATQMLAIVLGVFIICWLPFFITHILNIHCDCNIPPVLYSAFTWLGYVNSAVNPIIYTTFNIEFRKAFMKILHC
T1 sequence (P61169 whole entry): as above

| SMILES | Turnover (Rattus norvegicus [1]) | Inhibition (Rattus norvegicus [4]) | Turnover (Rattus norvegicus [5]) | IC50 (D(2) dopamine receptor [7]) | Turnover (Rattus norvegicus [10]) | IC50 (D(2) dopamine receptor [11]) | Turnover (Rattus norvegicus [13]) | Turnover (Rattus norvegicus [17]) | also measured |
| --- | --- | --- | --- | --- | --- | --- | --- | --- | --- |
| CCCN[C@@H]1Cc2c[nH]nc2C[C@H]1CCCOC | 4.6 ng/mL | 44% | – | – | – | – | – | – | Displacement [2]: 50%; Displacement [3]: 12% |
| CCCNC1CCc2n[nH]cc2C1 (centres undefined) | 2.4 ng/mL | 78% | 31.7 µg/100 mL | 0.065 µM | 0.51 nmol/g | 15.2 µM | 0.51 nmol/g | – | Accumulation (Rattus norvegicus [6]): 24.8 nM/g; Turnover (Rattus norvegicus [8]): 4.86 nmol/g; Accumulation (Rattus norvegicus [9]): 16.9 nM/g; Accumulation (Rattus norvegicus [12]): 25.2 nM/g; Accumulation (Rattus norvegicus [14]): 12.1 nM/g; Accumulation (Rattus norvegicus [15]): 23.1 nM/g |
| CCCN[C@@H]1Cc2c[nH]nc2C[C@H]1CCCSC | 7.8 ng/mL | – | – | – | – | – | – | – | Displacement [2]: 45%; Displacement [3]: 10%; inhibition (Rattus norvegicus [16]): inactive |
| CCCN(CCCSC)C1CCc2n[nH]cc2C1 (centres undefined) | 1.1 ng/mL | 90% | 48 µg/100 mL | 0.31 µM | 0.16 nmol/g | 3.99 µM | 0.28 nmol/g | 4.92 nmol/g | – |
| CCCN(C)C1CCc2n[nH]cc2C1 (centres undefined) | 2 ng/mL | – | 41 µg/100 mL | – | – | – | 0.43 nmol/g | 5.16 nmol/g | inhibition in vivo at 5 mg/kg (Rattus norvegicus [18]): 82%; IC50 (D(2) dopamine receptor [19]): 1.23 µM; IC50 (D(2) dopamine receptor [20]): 8.33 µM; Turnover (Rattus norvegicus [21]): 0.22 nmol/g |
| CSCCCNC1CCc2n[nH]cc2C1 (centres undefined) | 9.9 ng/mL | – | 3.8 µg/100 mL | 2.03 µM | 0.27 nmol/g | > 10 µM | 0.49 nmol/g | 3.91 nmol/g | inhibition (Rattus norvegicus [16]): inactive |
| CCNC1CCc2n[nH]cc2C1 (centres undefined) | 1.6 ng/mL | 91% | 16.6 µg/100 mL | 0.61 µM | 0.4 nmol/g | 11.6 µM | 0.55 nmol/g | 6.39 nmol/g | – |
| CCCN1C[C@H](CSC)C[C@@H]2c3cccc4[nH]cc(c34)C[C@H]21 [PERGOLIDE] | 2 ng/mL | 88% | – | – | – | – | 0.53 nmol/g | 6.42 nmol/g | Turnover (Rattus norvegicus [21]): 0.32 nmol/g; Turnover (Rattus norvegicus [22]): 54 µg/100 mL |
| c1ccc(CCNC2CCc3n[nH]cc3C2)cc1 (centres undefined) | 6 ng/mL | – | 7.7 µg/100 mL | – | 0.34 nmol/g | > 10 µM | 0.51 nmol/g | 3.65 nmol/g | inhibition (Rattus norvegicus [16]): inactive |
| c1csc(CCNC2CCc3n[nH]cc3C2)c1 (centres undefined) | 7.9 ng/mL | – | 5.5 µg/100 mL | 9.16 µM | 0.38 nmol/g | > 10 µM | 0.49 nmol/g | 3.47 nmol/g | inhibition (Rattus norvegicus [16]): inactive |
| CCCCNC1CCc2[nH]ncc2C1 (centres undefined) | – | – | – | > 10 µM | – | > 10 µM | – | – | – |
| CCCNC1CCc2nc(N)sc2C1 (centres undefined) | 3.7 ng/mL | 78% | 54 µg/100 mL | – | – | > 1 µM | 0.35 nmol/g | 5.08 nmol/g | Turnover (Rattus norvegicus [23]): 0.15 nmol/g |
| CCCN(CCc1cccs1)C1CCc2n[nH]cc2C1 (centres undefined) | 2.8 ng/mL | 73% | 17.3 µg/100 mL | 0.16 µM | 0.24 nmol/g | 1.41 µM | 0.43 nmol/g | 4.78 nmol/g | – |
| CCCCNC1CCc2n[nH]cc2C1 (centres undefined) | 13.4 ng/mL | – | 5.8 µg/100 mL | – | 0.36 nmol/g | – | 0.53 nmol/g | 3.9 nmol/g | inhibition (Rattus norvegicus [16]): inactive |
| CCCN[C@@H]1Cc2c[nH]nc2C[C@H]1CCC | 5.1 ng/mL | – | – | – | – | – | – | – | Displacement [24]: 41%; Displacement [25]: 9% |
| CCCCN(CCC)C1CCc2n[nH]cc2C1 (centres undefined) | 1.9 ng/mL | – | 38.6 ng/mL | – | – | – | 0.39 nmol/g | 4.94 nmol/g | inhibition in vivo at 5 mg/kg (Rattus norvegicus [18]): 83%; IC50 (D(2) dopamine receptor [19]): 0.33 µM; IC50 (D(2) dopamine receptor [20]): 10 µM |
| CCCN[C@@H]1Cc2c[nH]nc2C[C@H]1CCCO | 4.4 ng/mL | 46% | – | – | – | – | – | – | Displacement [2]: 45%; Displacement [3]: 10% |
| CCCN(CCc1ccccc1)C1CCc2n[nH]cc2C1 (centres undefined) | 1.4 ng/mL | 87% | 17.5 µg/100 mL | 0.14 µM | 0.23 nmol/g | 1.06 µM | 0.4 nmol/g | 4.41 nmol/g | – |
